Data from ChEMBL document CHEMBL4808167, “Design, Synthesis, and Evaluation of Small Molecule Gαq/11 Protein Inhibitors for the Treatment of Uveal Melanoma” (J Med Chem, 2021).

Tests used:
[1] = Induction of apoptosis in human MP41 cells assessed as early apoptotic cells at 30 uM after 48 hrs by Annexin-V-FITC/propidium iodide staining based flow cytometry (reference value: 2.96%); assay type: functional
[2] = AUC(0 to t) in ICR mouse at 10 mg/kg, iv measured upto 24 hrs by LC-MS/MS analysis; assay type: ADME, organism-based; design: route intravenous, dose 10 mg/kg, time <=24; conditions: in vivo
How it was run: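 Single dose in male ICR mice, 10 mg/kg iv or 30 mg/kg po, dissolved in 5% DMSO/95% saline. Blood drawn by catheter at 0, 5, 15, 30 min and 1, 2, 4, 6, 8, 24 h. Plasma spun 6800g 6 min at 2−8 °C, stored −80 °C, quantified by LC−MS/MS. Noncompartmental parameters, mean ± SD, n = 6.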

GNAQ/GNA11 = molecular target: T1, GNAQ/GNA11 (Homo sapiens, UniProt P50148+P29992); experiment: Binding affinity to Galphaq/11 (unknown origin) expressed in HEK293 cells cotransfected with AT1R/Galphaq-RLuc8/ Ggamma2-venus/Gbeta1 assessed as inhibition of Ang-II induced-BRET signal preincubated for 1 hr followed by Ang-II addition by BRET assay; assay type: cell-based
T1 sequence (P50148 whole entry): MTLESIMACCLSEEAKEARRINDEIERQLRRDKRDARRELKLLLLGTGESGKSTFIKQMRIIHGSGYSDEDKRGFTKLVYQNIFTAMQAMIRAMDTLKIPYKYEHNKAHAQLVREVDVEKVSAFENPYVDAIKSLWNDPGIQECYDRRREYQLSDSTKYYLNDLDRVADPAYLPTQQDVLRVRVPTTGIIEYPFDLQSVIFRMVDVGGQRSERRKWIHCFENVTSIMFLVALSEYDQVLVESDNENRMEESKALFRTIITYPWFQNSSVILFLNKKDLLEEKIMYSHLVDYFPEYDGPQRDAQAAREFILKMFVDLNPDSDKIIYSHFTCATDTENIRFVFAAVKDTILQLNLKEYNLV
T1 sequence (P29992 whole entry): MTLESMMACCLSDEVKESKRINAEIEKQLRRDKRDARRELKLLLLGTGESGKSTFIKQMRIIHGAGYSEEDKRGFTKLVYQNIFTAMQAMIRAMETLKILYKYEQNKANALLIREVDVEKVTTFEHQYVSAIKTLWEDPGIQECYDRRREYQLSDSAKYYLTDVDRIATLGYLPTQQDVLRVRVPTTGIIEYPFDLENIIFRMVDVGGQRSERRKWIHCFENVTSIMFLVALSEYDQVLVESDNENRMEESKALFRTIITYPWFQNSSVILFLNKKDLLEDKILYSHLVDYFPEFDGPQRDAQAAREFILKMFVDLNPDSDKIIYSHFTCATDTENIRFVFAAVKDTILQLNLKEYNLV
How it was run: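 HEK293 cells transiently transfected with AT₁R, Gαq-RLuc8, Gγ2-Venus and untagged Gβ1. Replated 24 h later, washed with HBS, starved 10 min, then pretreated with compound for 1 h at 37 °C. AngII added, followed by coelenterazine. BRET ratio taken as Venus emission (520−570 nm) over RLuc8 emission (370−480 nm). Mean ± SD, n = 3.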

[3] = Induction of apoptosis in human 921 cells assessed as early apoptotic cells at 5 uM after 48 hrs by Annexin-V-FITC/propidium iodide staining based flow cytometry (reference value: 3.39%); assay type: functional
[4] = Induction of apoptosis in human 921 cells assessed as necrotic cells at 5 uM after 48 hrs by Annexin-V-FITC/propidium iodide staining based flow cytometry (reference value: 0.26%); assay type: functional
[5] = Tmax in ICR mouse at 30 mg/kg, po measured upto 24 hrs by LC-MS/MS analysis; assay type: ADME, organism-based; conditions: in vivo
How it was run: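 Single-dose PK in male ICR mice (n = 6): 10 mg/kg iv or 30 mg/kg po, vehicle 5% DMSO/95% saline. Blood (30 μL) by catheter at 0, 5, 15, 30 min and 1, 2, 4, 6, 8, 24 h; plasma by centrifugation, stored −80 °C, measured by LC–MS/MS. Parameters from noncompartmental analysis, mean SD.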

AUC(0-t) at 24 h [2]: 2140 ng·h/mL
IC50 (GNAQ/GNA11): 55.2 µM
Tmax [5]: 25.2 min
SMILES: CC[C@@H](C)[C@H](N)C(=O)N1CCn2cc(-c3ccccc3)nc2[C@@H]1CC1CCCCC1
Activity [1]: 17.9%
Activity [3]: 6.08%
Activity [4]: 0.43%
